How the values were obtained:
Assay type in all cases: functional
Mus musculus [1] = test: Survival of Plasmodium berghei GFP infected mice (Mus musculus) at 10 mg/kg, subcutaneous after single dose
Method in brief: (§1)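 Single subcutaneous dose given on day 1 after infection; vehicle Tween 80 (70%)/ethanol (30%), then 10× dilution with water. Three animals per dimer group. Read-out is average survival in days after infection. Mice alive at day 30 were sacrificed, and if no parasites were detected they were counted cured. Parasitemia was measured by flow cytometry.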

Mus musculus [2] = test: Survival of Plasmodium berghei GFP infected mice (Mus musculus) at 30 mg/kg, subcutaneous after single dose; method in brief: as §1
Mus musculus [3] = test: Survival of Plasmodium berghei GFP infected mice (Mus musculus) at 3 mg/kg, subcutaneous after single dose; method in brief: as §1
Mus musculus [4] = test: Survival of Plasmodium berghei GFP infected mice (Mus musculus) at 30 mg/kg, peroral after three doses; conditions: route oral
Method in brief: as §1, with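 “Three consecutive daily oral doses starting” for “Single subcutaneous dose given on”, “Survivors” for “Mice alive”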

SMILES	Survival (Mus musculus [1])	Survival (Mus musculus [2])	Survival (Mus musculus [3])	Survival (Mus musculus [4])
C[C@H]1[C@@H](CC(CNc2ccccc2)C[C@H]2O[C@@H]3O[C@@]4(C)CC[C@H]5[C@H](C)CC[C@@H]([C@H]2C)[C@@]35OO4)O[C@@H]2O[C@@]3(C)CC[C@H]4[C@H](C)CC[C@@H]1[C@@]24OO3 (some centres not stated)	12.3 days	>30 days	8 days	
Cc1ccc(COCC(C[C@H]2O[C@@H]3O[C@@]4(C)CC[C@H]5[C@H](C)CC[C@@H]([C@H]2C)[C@@]35OO4)C[C@H]2O[C@@H]3O[C@@]4(C)CC[C@H]5[C@H](C)CC[C@@H]([C@H]2C)[C@@]35OO4)cc1 (some centres not stated)	10 days	27 days	8 days	>30 days
C[C@H]1[C@@H](CC(O)(COCc2ccncc2)C[C@H]2O[C@@H]3O[C@@]4(C)CC[C@H]5[C@H](C)CC[C@@H]([C@H]2C)[C@@]35OO4)O[C@@H]2O[C@@]3(C)CC[C@H]4[C@H](C)CC[C@@H]1[C@@]24OO3 (some centres not stated)	13.3 days	15 days	9.7 days	>30 days
C[C@H]1[C@@H](CC(C[C@H]2O[C@H]3O[C@@]4(C)CC[C@H]5[C@H](C)CC[C@@H]([C@H]2C)[C@@]35OO4)C(=O)NNC(=O)c2ccncc2)O[C@@H]2O[C@@]3(C)CC[C@H]4[C@H](C)CC[C@@H]1[C@@]24OO3 (some centres not stated)	10 days	>30 days	9 days	7 days
C[C@H]1[C@H](OC(=O)CCC(=O)O)O[C@@H]2O[C@@]3(C)CC[C@H]4[C@H](C)CC[C@@H]1[C@@]24OO3 [ARTESUNATE]	8.6 days	9.1 days	7.3 days	7.5 days
C[C@H]1[C@@H](CC(C[C@H]2O[C@H]3O[C@@]4(C)CC[C@H]5[C@H](C)CC[C@@H]([C@H]2C)[C@@]35OO4)C(=O)NCc2ccccc2)O[C@@H]2O[C@@]3(C)CC[C@H]4[C@H](C)CC[C@@H]1[C@@]24OO3 (some centres not stated)	15 days	>30 days	12.3 days	12.7 days
C[C@H]1[C@@H](CC(C[C@H]2O[C@H]3O[C@@]4(C)CC[C@H]5[C@H](C)CC[C@@H]([C@H]2C)[C@@]35OO4)C(=O)NC(C)(C)C)O[C@@H]2O[C@@]3(C)CC[C@H]4[C@H](C)CC[C@@H]1[C@@]24OO3 (some centres not stated)	25.3 days	>30 days	14 days	14.7 days

Source: ChEMBL document CHEMBL1139862, “Malaria-infected mice are cured by a single dose of novel artemisinin derivatives” (2007)
